Results published in article PMC9588736 (Cell chemical biology, 2022).

Legend:
[1] = target: FAK (Homo sapiens, UniProt Q05397); experiment: Immunoblot of FAK degradation in PATU-8988T cells; assay type: cell-based; details: 0.1–5 μM, 24 h
How it was run: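 Human PATU-8988T pancreatic cells (DMEM, 10% FBS) were treated 24 h with test compound at 0.1–5 μM. FAK was assessed by immunoblot of RIPA lysates and normalised to β-actin. Two independent experiments.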

[2] = tested on: KPC cells; experiment: Quantitative proteomics in KPC cells; assay type: cell-based, mouse; details: 1 μM, 8 hours
How it was run: (§1)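 TMT-multiplexed LC-MS proteomics. Cells were treated with DMSO (biological triplicate) or test compound (MM.1S: 0.2 μM, 6 h; KPC: 1 μM, 8 h), harvested by centrifugation at 4 °C and lysed in 8 M urea/EPPS pH 8.5. 200 μg protein was reduced, alkylated and precipitated, digested with LysC 12 h at room temperature then trypsin 6 h at 37 °C, TMT-labelled, high-pH fractionated (96→24) and run on an Orbitrap Fusion Lumos.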

[3] = target: FAK (Mus musculus, UniProt P34152); experiment: Immunoblot of FAK degradation in KPC cells; assay type: cell-based
FAK (Mus musculus, UniProt P34152), sequence (P34152 whole entry): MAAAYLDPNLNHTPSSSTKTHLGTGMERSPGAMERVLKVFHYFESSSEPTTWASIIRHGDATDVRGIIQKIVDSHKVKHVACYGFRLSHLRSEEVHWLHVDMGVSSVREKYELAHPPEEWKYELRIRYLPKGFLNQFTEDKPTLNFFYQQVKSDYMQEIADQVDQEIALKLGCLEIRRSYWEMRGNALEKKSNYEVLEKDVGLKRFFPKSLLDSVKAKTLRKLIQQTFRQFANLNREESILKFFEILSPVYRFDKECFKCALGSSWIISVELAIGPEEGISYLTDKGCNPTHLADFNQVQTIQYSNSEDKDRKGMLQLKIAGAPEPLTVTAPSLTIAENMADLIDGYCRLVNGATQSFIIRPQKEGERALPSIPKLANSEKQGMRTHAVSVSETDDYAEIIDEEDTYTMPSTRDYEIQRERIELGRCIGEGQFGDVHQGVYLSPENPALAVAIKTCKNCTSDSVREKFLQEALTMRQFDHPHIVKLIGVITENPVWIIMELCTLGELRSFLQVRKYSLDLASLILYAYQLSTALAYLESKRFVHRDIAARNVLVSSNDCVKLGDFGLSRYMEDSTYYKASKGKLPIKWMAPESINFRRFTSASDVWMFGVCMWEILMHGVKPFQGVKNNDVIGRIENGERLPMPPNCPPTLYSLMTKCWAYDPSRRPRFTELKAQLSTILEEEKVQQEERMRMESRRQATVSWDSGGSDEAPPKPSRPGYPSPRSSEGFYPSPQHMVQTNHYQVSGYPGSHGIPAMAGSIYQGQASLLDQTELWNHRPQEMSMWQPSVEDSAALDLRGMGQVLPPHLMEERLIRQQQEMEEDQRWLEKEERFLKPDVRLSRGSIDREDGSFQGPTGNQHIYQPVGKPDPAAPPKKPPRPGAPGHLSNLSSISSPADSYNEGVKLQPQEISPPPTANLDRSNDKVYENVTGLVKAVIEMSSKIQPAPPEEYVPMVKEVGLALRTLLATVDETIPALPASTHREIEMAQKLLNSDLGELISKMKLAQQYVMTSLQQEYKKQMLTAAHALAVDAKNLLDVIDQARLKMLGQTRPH
How it was run: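 Murine pancreatic KPC cells (RPMI, 10% FBS) were exposed to 500 nM or 1 μM test compound over a time course. RIPA lysates were immunoblotted, with FAK band intensity normalised to β-actin in ImageJ. Blots are representative of two independent experiments.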

[4] = tested on: HEK293T cells; experiment: Quantitative proteomics in HEK293T cells; assay type: cell-based; details: human HEK293T cells, 10 hour treatment
[5] = target: T1, BRD4 (Homo sapiens, UniProt O60885); experiment: Immunoblot of BRD4 degradation in MM.1S cells; assay type: cell-based
How it was run: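 MM.1S cells were treated with test compound for 16 h (24 h in the initial screen). For rescue, cells were pretreated 2 h with 10 μM KEAP1 inhibitor, 10 μM JQ1 or 1 μM MLN4924. Lysates in RIPA were BCA-normalised, run on 4–12% gels and blotted to PVDF with IRDye secondaries. BRD4 bands were quantified relative to β-actin. Two independent experiments.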

[6] = tested on: BRD4/3/2; experiment: Immunoblot of BRD4/3/2 in MM.1S cells; assay type: cell-based, human; details: indicated time points
How it was run: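 MM.1S cells were grown in RPMI with 10% FBS at 37 °C and 5% CO2, then given DMSO or test compound for a time course. Cells were lysed in RIPA with protease and phosphatase inhibitors. BCA-equalised protein was run on 4–12% gels and transferred to PVDF. Primary antibodies ran overnight at 4 °C and IRDye secondaries 1 h at room temperature. BRD4/3/2 bands were normalised to β-actin by densitometry. Two independent experiments.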

[7] = target: KEAP1-BRD4BD2 (Homo sapiens, UniProt O60885+Q14145); experiment: KEAP1-BRD4BD2 dimerization TR-FRET assay; assay type: biochemical
KEAP1-BRD4BD2, sequence (Q14145 321-609 limits assumed, other chains not shown): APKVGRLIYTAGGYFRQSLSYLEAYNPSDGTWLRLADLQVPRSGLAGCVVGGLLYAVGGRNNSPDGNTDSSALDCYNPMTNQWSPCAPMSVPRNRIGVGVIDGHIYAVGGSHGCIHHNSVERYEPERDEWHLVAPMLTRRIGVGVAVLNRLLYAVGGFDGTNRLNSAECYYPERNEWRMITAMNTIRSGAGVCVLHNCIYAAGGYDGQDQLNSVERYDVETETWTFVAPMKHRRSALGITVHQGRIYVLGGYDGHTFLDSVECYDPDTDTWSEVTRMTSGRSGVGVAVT
How it was run: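 TR-FRET mix: 200 nM biotinylated human BRD4BD2, 200 nM Alexa Fluor 647-labelled human KEAP1 (residues 321–609, insect-cell expressed, SpyCatcher-labelled) and 2 nM Eu-streptavidin. Buffer was 50 mM Tris pH 8.0, 200 mM NaCl, 0.1% Pluronic F-68, 0.5% BSA and 1 mM TCEP; compound was titrated. After 15 min at room temperature, excitation was 337 nm and the 665/620 nm ratio was read over thirty 200-s cycles. Mean ± SD of ≥3 technical replicates; two independent experiments.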

[8] = tested on: MM.1S proteome; experiment: Multiplexed mass spectrometry-based proteomics in MM.1S cells; assay type: cell-based, human; details: 200 nM, 6 hours
How it was run: as §1

[9] = target: T1, BRD4; experiment: Immunoblot of BRD4 degradation in parental and KEAP1 knockdown OVCAR8 cells; assay type: cell-based
How it was run: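 OVCAR8 cells were grown in DMEM with 10% FBS. KEAP1 knockdown lines came from shRNA lentivirus made in HEK293T, used with polybrene (10 μg/mL) and selected with puromycin (1 μg/mL); knockdown was checked by Western blot. Parental and knockdown cells were treated with test compound for 16 h, then immunoblotted. BRD4 was normalised to β-actin. Two independent experiments.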

FAK (Homo sapiens, UniProt Q05397), sequence (Q05397 whole entry): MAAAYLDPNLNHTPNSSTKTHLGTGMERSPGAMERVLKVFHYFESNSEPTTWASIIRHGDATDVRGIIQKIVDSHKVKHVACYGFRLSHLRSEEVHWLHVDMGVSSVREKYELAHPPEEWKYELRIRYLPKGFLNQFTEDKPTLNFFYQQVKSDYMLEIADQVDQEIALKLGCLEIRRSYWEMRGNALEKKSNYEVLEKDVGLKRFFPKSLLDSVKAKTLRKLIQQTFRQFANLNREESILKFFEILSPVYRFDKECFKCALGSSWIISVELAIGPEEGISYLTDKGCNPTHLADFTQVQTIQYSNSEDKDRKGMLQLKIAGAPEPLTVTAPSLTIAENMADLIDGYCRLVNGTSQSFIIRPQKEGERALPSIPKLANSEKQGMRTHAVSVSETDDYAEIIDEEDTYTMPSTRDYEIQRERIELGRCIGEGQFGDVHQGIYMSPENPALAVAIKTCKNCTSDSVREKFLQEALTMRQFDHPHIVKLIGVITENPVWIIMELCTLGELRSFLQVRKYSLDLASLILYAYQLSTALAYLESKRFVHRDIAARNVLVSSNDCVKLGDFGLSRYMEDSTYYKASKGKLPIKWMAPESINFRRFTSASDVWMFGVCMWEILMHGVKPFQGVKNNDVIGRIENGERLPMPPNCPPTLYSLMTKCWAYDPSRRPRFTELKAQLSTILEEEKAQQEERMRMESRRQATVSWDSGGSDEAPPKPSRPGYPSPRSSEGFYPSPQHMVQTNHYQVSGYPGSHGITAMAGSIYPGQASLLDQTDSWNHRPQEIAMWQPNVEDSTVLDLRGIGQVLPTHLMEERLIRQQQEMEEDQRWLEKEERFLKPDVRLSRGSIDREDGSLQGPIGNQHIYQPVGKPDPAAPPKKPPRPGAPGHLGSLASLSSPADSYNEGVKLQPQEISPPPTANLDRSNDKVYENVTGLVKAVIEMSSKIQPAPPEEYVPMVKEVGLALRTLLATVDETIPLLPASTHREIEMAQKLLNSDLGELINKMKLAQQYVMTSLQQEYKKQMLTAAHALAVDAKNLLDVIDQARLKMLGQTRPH

COc1cc([C@@H](CC(=O)O)c2ccc(C)c(CN3C[C@@H](C)Oc4cc(CCCN5CCN(c6ccc(Nc7ncc(Cl)c(Nc8ccccc8S(=O)(=O)C(C)C)n7)cc6)CC5)ccc4S3(=O)=O)c2)cc2nnn(C)c12 [NJH-04–098, (S)-3-(3-(((R)-7-(3-(4-(4-((5-chloro-4-((2-(isopropylsulfonyl)phenyl)amino)pyrimidin-2-yl)amino)phenyl)piperazin-1-yl)propyl)-4-methyl-1,1-dioxido-3,4-dihydro-2H-benzo[b][1,4,5]oxathiazepin-2-yl)methyl)-4-methylphenyl)-3-(7-methoxy-1-methyl-1H-benzo[d][1,2,3]triazol-5-yl)propanoic acid]
FAK degradation [1]: did not observe degradation of FAK
proteins downregulated across the proteome [2]: only FAK (PTK2) was significantly downregulated across the proteome
time of maximal FAK degradation ([3]; 500 nM): 24 h
time of maximal FAK degradation ([3]; 1 μM): 8 h

Cc1ccc(C(CC(=O)O)c2cc(OCC(=O)NCCOCCOCCN3CCN(c4ccc(Nc5ncc(Cl)c(Nc6ccccc6S(=O)(=O)C(C)C)n5)cc4)CC3)c3c(c2)nnn3C)cc1CN1CC(C)Oc2ccccc2S1(=O)=O (centres unmarked) [DGY-03–188, 3-(7-(2-((2-(2-(2-(4-(4-((5-chloro-4-((2-(isopropylsulfonyl)phenyl)amino)pyrimidin-2-yl)amino)phenyl)piperazin-1-yl)ethoxy)ethoxy)ethyl)amino)-2-oxoethoxy)-1-methyl-1H-benzo[d][1,2,3]triazol-5-yl)-3-(4-methyl-3-((4-methyl-1,1-dioxido-3,4-dihydro-2H-benzo[b][1,4,5]oxathiazepin-2-yl)methyl)phenyl)propanoic acid]
degradation across the whole proteome [4]: did not induce any degradation across the whole proteome

COc1cc([C@@H](CC(=O)O)c2ccc(C)c(CN3C[C@@H](C)Oc4cc(CCCCCCNC(=O)C[C@@H]5N=C(c6ccc(Cl)cc6)c6c(sc(C)c6C)-n6c(C)nnc65)ccc4S3(=O)=O)c2)cc2nnn(C)c12 [DGY-06–177-pk2, (S)-3-(3-(((R)-7-(6-(2-((S)-4-(4-chlorophenyl)-2,3,9-trimethyl-6H-thieno[3,2-f][1,2,4]triazolo[4,3-a][1,4]diazepin-6-yl)acetamido)hexyl)-4-methyl-1,1-dioxido-3,4-dihydro-2H-benzo[b][1,4,5]oxathiazepin-2-yl)methyl)-4-methylphenyl)-3-(7-methoxy-1-methyl-1H-benzo[d][1,2,3]triazol-5-yl)propanoic acid]
BRD4 degradation, enantiomers compared ([5]; MM1.S cells, 24-hour treatment at 1 μM): induced stronger degradation of BRD4
BRD4 degradation after pre-treatment with MLN4924 ([5]; MM.1S cells, 1 μM MLN4924 2 h prior, then 16 hrs): BRD4 degradation was blocked
BRD4 degradation after pre-treatment with excess (+)-JQ1 or KI-696 ([5]; MM.1S cells, 10 μM JQ1 or 10 μM KEAP1 inhibitor 2 h prior, then 16 hrs): abolished
degradation of BRD4 versus BRD2 and BRD3 by immunoblotting [6]: preferentially induces BRD4 degradation while largely sparing BRD2&3
concentration at which KEAP1-BRD4BD2 dimerization is promoted [7]: approximately 100 nM
selectivity of degradation across the proteome [8]: BRD4 as the only significantly downregulated protein
effect on BRD4 abundance ([9]; KEAP1 knockdown (KEAP1^KD) OVCAR8 cells, 16 h): no effect on BRD4 abundance
BRD4 degradation ([9]; OVCAR8 cells, 1 μM): induces degradation of BRD4
concentration of maximal BRD4 degradation ([9]; parental OVCAR8 cells, 16 hours): 1 µM
